Each structure is given as a SMILES string. Numbered stars: 1 amine (or outer) side, 2 acyl side, 3 side chain; on linkers, the order of the positions; unused ones are H or OH. Bridge positions count the residues as written; N and C are the ends. Square brackets hold non-standard residues; d marks the D form. Peptide text beside a SMILES is read from it. N(2-Aminoethyl)Gly = O=C(CN(CCN[*:3])[*:1])[*:2]; Adipoyl = O=C(CCCCC(=O)[*:2])[*:1]; Glutaryl = O=C(CCCC(=O)[*:2])[*:1]; Suc = O=C(CCC(=O)[*:2])[*:1]; Nphe = O=C(O)CNCc1ccccc1 Where only a bound is given, the exact number is not on record here.

From ChEMBL document CHEMBL1159118, “The effect of backbone cyclization on PK/PD properties of bioactive peptide-peptoid hybrids: the melanocortin agonist paradigm” (Bioorg Med Chem, 2010) come the findings set out here.

Series [1] concerns Serum. Kind of series: Metabolic stability in rat serum assessed as drug remaining after 3 hrs. It counts as ADME, cell-free.
Series [2] is described as follows: Metabolic stability in Wistar rat brush border membrane vesicles assessed as drug degradation up to 90 mins by HPLC. It counts as ADME, cell membranes. To be noted: read-out: Activity. A digest of the protocol: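 Brush border membrane vesicles from duodenum, jejunum and upper ileum of male Wistar rats (200–250 g), Ca2+ precipitation, 13–18-fold marker-enzyme enrichment. Compound incubated with BBMVs at 37 °C for 90 min; duplicate samples at 0, 15, 30, 45, 60, 90 min, quenched 1:1 with ice-cold methanol, centrifuged, analysed by HPLC.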

Series [3] concerns the target Melanocyte-stimulating hormone receptor (Mus musculus, UniProt Q01727). Kind of series: Agonist activity at mouse MC1R expressed in HEK293 cells by beta-galactosidase reporter gene assay. It counts as functional, cell-based. For orientation: A reporter such as luciferase makes a cellular process visible.
Series [4] addresses Melanocortin receptor 4 (Mus musculus, UniProt P56450). Kind of series: Agonist activity at mouse MC4R expressed in HEK293 cells by beta-galactosidase reporter gene assay. It counts as functional, cell-based.
Series [5] addresses Melanocortin receptor 5 (Mus musculus, UniProt P41149). Kind of series: Agonist activity at mouse MC5R expressed in HEK293 cells by beta-galactosidase reporter gene assay. It counts as functional, cell-based.
Series [6] addresses Melanocortin receptor 3 (Mus musculus) (UniProt P33033). Kind of series: Agonist activity at mouse MC3R expressed in HEK293 cells at 100 uM by beta-galactosidase reporter gene assay relative to control. It counts as functional, cell-based. The method, boiled down: (§1)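 CRE/β-galactosidase reporter in HEK-293 cells stably expressing the mouse receptor; 6 h peptide exposure with 0.1 mM IBMX; ONPG read at OD 405 nm, normalized to protein content and forskolin (10–4 M) response; % stimulation at highest concentration tested, relative to control; ≥3 independent experiments.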

The nature of series [7]: Membrane binding affinity to synthetic dimyristoylphosphatidylcholine/polydiacetylene vesicles assessed as colorimetric response by colorimetric assay. On the set-up: concentration or dose not given beside the values. A digest of the protocol: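 Peptide added from 0.4 mg/mL stock to vesicles (0.5 mM total lipids, 25 mM Tris-base pH 8), diluted with water; UV–vis absorbance at 640 and 500 nm; %CR = [(PB0 − PBI)/PB0] × 100, PB = Ablue/(Ablue + Ared); duplicates.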

The target in series [8] is Melanocortin receptor 3 (Mus musculus, UniProt P33033). Kind of series: Agonist activity at mouse MC3R expressed in HEK293 cells by beta-galactosidase reporter gene assay. It counts as functional, cell-based.
Series [9] has as its target Melanocortin receptor 4 (Mus musculus) (UniProt P56450). Kind of series: Agonist activity at mouse MC4R expressed in HEK293 cells at 100 uM by beta-galactosidase reporter gene assay relative to control. It is filed as functional, cell-based. The method, boiled down: as §1
Series [10] in a line: (§2) Metabolic stability in rat serum assessed as drug degradation after 4 hrs. It counts as ADME, cell-free. To be noted: read-out: Activity.
Series [11] relates to Caco-2. Kind of series: Ratio of Papp for mannitol to Papp for drug in permeability across apical to basolateral side of human Caco-2 cells. It is filed as ADME, cell-based. In general terms: Passage across Caco-2 layers is used to estimate intestinal permeability.
The nature of series [12]: (§3) Metabolic stability in rat serum assessed as drug degradation after 1 hr. To be noted: read-out: Activity. It counts as ADME, cell-free. A digest of the protocol:
(§4)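 Incubation in rat serum, sampled at 0, 1, 2 and 5 h; degradation relative to initial concentration.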

For series [13], the system named is Serum. Described as §3. It counts as ADME, cell-free. To be noted: 1 h. The method, boiled down: as §4
In series [14] the test system is Serum. Described as §2. It is filed as ADME, cell-free. To be noted: 4 h.

Melanocortin receptor 5, sequence (P41149 whole entry): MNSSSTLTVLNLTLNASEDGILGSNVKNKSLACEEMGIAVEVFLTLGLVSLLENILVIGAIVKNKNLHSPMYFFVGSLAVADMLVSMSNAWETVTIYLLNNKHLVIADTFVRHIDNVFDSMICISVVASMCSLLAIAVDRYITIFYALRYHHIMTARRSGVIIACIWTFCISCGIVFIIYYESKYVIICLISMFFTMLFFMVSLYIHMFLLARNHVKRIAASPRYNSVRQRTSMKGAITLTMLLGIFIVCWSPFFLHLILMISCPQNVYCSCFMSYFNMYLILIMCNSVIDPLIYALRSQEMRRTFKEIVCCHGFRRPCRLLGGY
Melanocortin receptor 3, sequence (P33033 whole entry): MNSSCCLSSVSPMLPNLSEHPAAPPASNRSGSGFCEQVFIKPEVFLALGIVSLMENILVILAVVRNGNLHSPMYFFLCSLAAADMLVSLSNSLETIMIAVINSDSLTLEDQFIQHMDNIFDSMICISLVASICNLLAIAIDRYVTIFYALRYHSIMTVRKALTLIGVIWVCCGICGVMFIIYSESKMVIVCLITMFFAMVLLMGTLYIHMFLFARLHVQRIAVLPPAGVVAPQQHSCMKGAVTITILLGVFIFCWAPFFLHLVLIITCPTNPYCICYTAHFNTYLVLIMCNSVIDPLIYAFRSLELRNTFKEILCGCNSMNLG
Melanocyte-stimulating hormone receptor, sequence (Q01727 whole entry): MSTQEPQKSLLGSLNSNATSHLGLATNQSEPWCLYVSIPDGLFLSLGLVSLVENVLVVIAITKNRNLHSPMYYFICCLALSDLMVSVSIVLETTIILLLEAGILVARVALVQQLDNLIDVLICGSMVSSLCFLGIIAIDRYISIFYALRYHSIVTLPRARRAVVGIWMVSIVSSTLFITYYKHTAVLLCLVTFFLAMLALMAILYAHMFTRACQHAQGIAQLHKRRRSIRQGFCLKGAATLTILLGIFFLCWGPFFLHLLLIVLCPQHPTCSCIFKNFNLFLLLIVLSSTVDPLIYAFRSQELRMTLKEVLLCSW
Melanocortin receptor 4, sequence (P56450 whole entry): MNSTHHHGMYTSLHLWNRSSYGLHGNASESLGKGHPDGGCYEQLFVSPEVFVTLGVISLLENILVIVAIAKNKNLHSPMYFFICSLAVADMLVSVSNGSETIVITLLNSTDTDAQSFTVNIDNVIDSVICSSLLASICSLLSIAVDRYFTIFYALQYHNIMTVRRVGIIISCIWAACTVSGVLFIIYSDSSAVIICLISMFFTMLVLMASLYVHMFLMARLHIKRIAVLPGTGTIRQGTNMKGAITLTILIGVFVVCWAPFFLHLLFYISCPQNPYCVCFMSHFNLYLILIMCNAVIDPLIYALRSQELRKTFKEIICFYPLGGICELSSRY
Melanocortin receptor 3 (Mus musculus), sequence (P33033 whole entry): as the sequence (P33033 whole entry) above
Melanocortin receptor 4 (Mus musculus), sequence (P56450 whole entry): as the sequence (P56450 whole entry) above

One may read the EC50 as the concentration that produces a half-maximal response. For the compound `CC(=O)NCC(=O)N(CC(=O)N(CC(=O)N[C@@H](CCCNC(=N)N)C(=O)N[C@@H](Cc1c[nH]c2ccccc12)C(=O)NCC(N)=O)Cc1ccccc1)Cc1ccccc1` (HELM PEPTIDE1{[ac].G.[O=C(CN(Cc1ccccc1)[*:1])[*:2]].[O=C(CN(Cc1ccccc1)[*:1])[*:2]].R.W.G.[am]}$$$$V2.0), the Stability entry in series [1] is “Unstable”. The metabolised at 1.5 h in series [2] was found to be 20%. The EC50 in series [3] came out at 240 nM; in series [4] it was 10.5 nM; in series [5], 8.1 nM. The results for the Activity in series [6] and in series [7] were 40% and less than 30%, respectively.

With `NC(=O)CN1CCNC(=O)CCCC(=O)N[C@@H](Cc2ccccc2)C(=O)N(Cc2ccccc2)CC(=O)N[C@@H](CCCN=C(N)N)C(=O)N[C@@H](Cc2c[nH]c3ccccc23)C1=O` (F[Nphe]RW[N(2-Aminoethyl)Gly]-NH2; linker N-5 via Glutaryl), in series [2], the metabolised at 1.5 h stood at 5%. Also, the EC50 is 1000 nM in series [3], greater than 100 nM in [8] and 2320 nM in [5].

As to `CC(=O)NCC(=O)N[C@@H](Cc1ccccc1)C(=O)N(CC(=O)N[C@@H](CCCNC(=N)N)C(=O)N[C@@H](Cc1c[nH]c2ccccc12)C(=O)NCC(N)=O)Cc1ccccc1` (HELM PEPTIDE1{[ac].G.F.[O=C(CN(Cc1ccccc1)[*:1])[*:2]].R.W.G.[am]}$$$$V2.0), in series [1], the Stability entry was “Unstable”. Besides, the metabolised at 1.5 h in series [2] amounted to 20%. Besides, the EC50 in series [3] is 220 nM; in series [8], greater than 100 nM; in [4] it was 8.8 nM; in series [5] it was 16.2 nM. In series [7], the Activity is less than 30%.

For the compound `NC(=O)CN1CCNC(=O)CCCCC(=O)N[C@@H](Cc2ccccc2)C(=O)N(Cc2ccccc2)CC(=O)N[C@@H](CCCN=C(N)N)C(=O)N[C@@H](Cc2c[nH]c3ccccc23)C1=O` (F[Nphe]RW[N(2-Aminoethyl)Gly]-NH2; linker N-5 via Adipoyl), in series [2], the metabolised at 1.5 h worked out at 5%. The EC50 in series [3] is 1170 nM; in [8], greater than 100 nM; in [4], 3300 nM; in [5], 485 nM.

On to `N=C(N)NCCC[C@@H]1NC(=O)CN(Cc2ccccc2)C(=O)[C@H](Cc2ccccc2)NC(=O)CCC(=O)NCCN(CC(N)=O)C(=O)[C@H](Cc2c[nH]c3ccccc23)NC1=O` (F[Nphe]RW[N(2-Aminoethyl)Gly]-NH2; linker N-5 via Suc), for which the Activity in [7] was less than 30%.

Regarding `NC(=O)CN1CCNC(=O)CCCCC(=O)N(Cc2ccccc2)CC(=O)N(Cc2ccccc2)CC(=O)N[C@@H](CCCN=C(N)N)C(=O)N[C@@H](Cc2c[nH]c3ccccc23)C1=O` ([Nphe][Nphe]RW[N(2-Aminoethyl)Gly]-NH2; linker N-5 via Adipoyl), in series [2], the metabolised at 1.5 h turned out to be 5%. Moreover, the EC50 is 990 nM in series [3], greater than 100 nM in series [8], 1700 nM in [4] and 320 nM in series [5].

With `NC(=O)CN1CCNC(=O)CCC(=O)N[C@@H](Cc2ccccc2)C(=O)N(Cc2ccccc2)CC(=O)N[C@@H](CCCN=C(N)N)C(=O)N[C@@H](Cc2c[nH]c3ccccc23)C1=O` (F[Nphe]RW[N(2-Aminoethyl)Gly]-NH2; linker N-5 via Suc), the metabolised at 1.5 h in series [2] turned out to be 5%. Moreover, the EC50 in series [3] is 2810 nM; in series [8], greater than 100 nM; in series [4], 3830 nM; in series [5] it was 3960 nM.

In the case of `N=C(N)NCCC[C@@H]1NC(=O)CN(Cc2ccccc2)C(=O)[C@H](Cc2ccccc2)NC(=O)CCCC(=O)NCCN(CC(N)=O)C(=O)[C@H](Cc2c[nH]c3ccccc23)NC1=O` (F[Nphe]RW[N(2-Aminoethyl)Gly]-NH2; linker N-5 via Glutaryl), the Activity was 25% in series [9] and less than 30% in [7].

As for `N=C(N)NCCC[C@@H]1NC(=O)[C@@H](Cc2ccccc2)NC(=O)CN(Cc2ccccc2)C(=O)CCCC(=O)NCCN(CC(N)=O)C(=O)[C@H](Cc2c[nH]c3ccccc23)NC1=O`, in series [10], the metabolised at 4 h was greater than 40%. Besides, in [2], the metabolised at 1.5 h amounted to 5%. In series [11], the Ratio amounted to 3. In addition, the EC50 in series [3] was 220 nM; in series [8], greater than 100 nM; in series [4] it was 640 nM; in [5] it was 310 nM. Further, the Activity in series [7] was 89%.

`N=C(N)NCCC[C@@H]1NC(=O)CN(Cc2ccccc2)C(=O)CN(Cc2ccccc2)C(=O)CCCC(=O)NCCN(CC(N)=O)C(=O)[C@H](Cc2c[nH]c3ccccc23)NC1=O` ([Nphe][Nphe]RW[N(2-Aminoethyl)Gly]-NH2; linker N-5 via Glutaryl): the Activity in series [7] is less than 30%.

For the compound `N=C(N)NCCC[C@@H]1NC(=O)[C@@H](Cc2ccccc2)NC(=O)CN(Cc2ccccc2)C(=O)CCCCC(=O)NCCN(CC(N)=O)C(=O)[C@H](Cc2c[nH]c3ccccc23)NC1=O`, the metabolised at 4 h in [10] was greater than 40%. Further, the metabolised at 1.5 h in series [2] was 5%. Besides, the EC50 in series [3] was 120 nM; in series [8], 7170 nM; in [4], 49 nM; in series [5] it was 8.1 nM. In addition, the Activity in series [7] came to 90%.

`N=C(N)NCCC[C@@H]1NC(=O)CN(Cc2ccccc2)C(=O)[C@H](Cc2ccccc2)NC(=O)CCCCC(=O)NCCN(CC(N)=O)C(=O)[C@H](Cc2c[nH]c3ccccc23)NC1=O` (F[Nphe]RW[N(2-Aminoethyl)Gly]-NH2; linker N-5 via Adipoyl): in series [7], the Activity was less than 30%.

`NC(=O)[C@H](Cc1c[nH]c2ccccc12)NC(=O)[C@H](CCCN=C(N)N)NC(=O)[C@@H](Cc1ccccc1)NC(=O)[C@@H](N)Cc1ccccc1`: the EC50 in series [3] came to 503 nM; in [8], 11900 nM; in series [4] it was 70.6 nM; in series [5], 143 nM.

For the compound `N=C(N)NCCC[C@@H]1NC(=O)CN(Cc2ccccc2)C(=O)CN(Cc2ccccc2)C(=O)CCCCC(=O)NCCN(CC(N)=O)C(=O)[C@H](Cc2c[nH]c3ccccc23)NC1=O` ([Nphe][Nphe]RW[N(2-Aminoethyl)Gly]-NH2; linker N-5 via Adipoyl), in series [7], the Activity was less than 30%.

On to `N=C(N)NCCC[C@@H]1NC(=O)CN(Cc2ccccc2)C(=O)CN(Cc2ccccc2)C(=O)CCC(=O)NCCN(CC(N)=O)C(=O)[C@H](Cc2c[nH]c3ccccc23)NC1=O` ([Nphe][Nphe]RW[N(2-Aminoethyl)Gly]-NH2; linker N-5 via Suc), for which, in series [2], the metabolised at 1.5 h was 5%. Also, the EC50 was 620 nM in series [3], greater than 100 nM in series [8], 1960 nM in [4] and 2950 nM in series [5]. The Activity in [7] is less than 30%.

On to `CC(=O)NCC(=O)N(CC(=O)N[C@H](Cc1ccccc1)C(=O)N[C@@H](CCCNC(=N)N)C(=O)N[C@@H](Cc1c[nH]c2ccccc12)C(=O)NCC(N)=O)Cc1ccccc1`, for which the metabolised at 1 h in series [12] worked out at 50%. The metabolised at 1.5 h in series [2] turned out to be 20%. In addition, the EC50 was 11800 nM in [3], greater than 100 nM in [8], 9820 nM in [4] and 3430 nM in series [5]. The Activity in series [7] was found to be 31%.

Turning to `NC(=O)CN1CCNC(=O)CCCC(=O)N(Cc2ccccc2)CC(=O)N(Cc2ccccc2)CC(=O)N[C@@H](CCCN=C(N)N)C(=O)N[C@@H](Cc2c[nH]c3ccccc23)C1=O` ([Nphe][Nphe]RW[N(2-Aminoethyl)Gly]-NH2; linker N-5 via Glutaryl), in [2], the metabolised at 1.5 h amounted to 5%. Also, the Ratio in series [11] is on record as 3. Moreover, the EC50 was 1680 nM in [3], greater than 100 nM in series [8], 2250 nM in series [4] and 350 nM in [5].

Turning to `N=C(N)NCCC[C@@H]1NC(=O)[C@@H](Cc2ccccc2)NC(=O)CN(Cc2ccccc2)C(=O)CCC(=O)NCCN(CC(N)=O)C(=O)[C@H](Cc2c[nH]c3ccccc23)NC1=O`, the Stability result in series [13] and in series [1] was “Stable” in each case. Besides, the Activity result was “Stable” in [14] and less than 30% in [7]. For the same compound, in [2], the metabolised at 1.5 h came out at 5%. For the same compound, the EC50 is 380 nM in series [3], greater than 100 nM in [8], 1370 nM in series [4] and 1650 nM in [5].
